Calls of active or inactive are those of the source.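 How the source made its calls, unless noted: active means viability at or below 10% of carrier control in both of two separate runs; inconclusive means viability at or below 10% in only one of the two runs; inactive means the rest.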
Tests used:
[1] = Her2 expression decrease, cell viability multiplex – SKBR3 breast tumor cells, AlphaScreen, ATP viability, primary screen (AID 461;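 active means Her2 level under about 52% in both replicate screens, with viability over 70% of control, limit read from the data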;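 on Her2 level: lower value means less Her2 protein in the cells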;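 on viability: percent of carrier control wells set as 100% viability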); details: SKBR3 Her2 protein level, 18-24 h, measured here: SKBR3 viability, ATP luminescence, at 10 µM
[2] = molecular target: Receptor tyrosine-protein kinase erbB-2 (Homo sapiens) (UniProt P04626); assay: as above; details: 18-24 h, at 10 µM, stronger effect = lower value
[3] = reduced viability of SK-BR-3 breast cancer cells – cell-based, 24 h, human, pilot screen (AID 572); details: SK-BR-3 viability, CellTiter-Glo luminescence, at 10 µM, stronger effect = lower value;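 further: compound exposure lasted between 18 and 24 h rather than exactly 24 h; 100% = carrier-treated control wells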
[4] = HUVEC growth inhibition – cell-based, human, primary screen (AID 575;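 active means viability at or below 30% in both replicate assays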;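 further: 100% = median of untreated cell wells with 0.1% DMSO on each plate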); details: HUVEC proliferation, CellTiter-Glo luminescence, 72 h; at 10 µM; stronger effect = lower value
Outline: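 Assay system: primary human umbilical vein endothelial cells / Buffer or medium: endothelial basal medium with 2% FBS plus growth supplements / Compound dosing: one dose, 10 µM final, 0.1% DMSO / Timing: 72 h treatment at 37 °C / Signal: CTG luminescence / Benchmarks: 32 DMSO-only cell-control wells (high), 32 MePR drug-control wells (low) per plate / Plate: collagen-coated 384-well format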

[5] = H69AR cell proliferation blockers – human, duplicate replicates, primary screen (AID 580;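 active means viability at or under a set limit in both replicates, limit being median viability minus 3 SD, cut at about 48% in these data, passing the limit was not always enough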;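 further: 100% = mean luminescence of untreated wells and 0% = no signal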); details: H69AR lung tumor cells viability, ATP luminescence, 72 h; at 10 µM; stronger effect = lower value
[6] = MRP1 drug-resistance reversers in H69AR cells – cell-based, doxorubicin co-treatment, pilot screen (AID 601;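 active means viability loss from added drug above about 55%, and viability with drug at most 40%, in both replicates, limit read from the data, passing the limit was not always enough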); details: CellTiter-Glo, 72 h, at 10 µM; for differential viability (reversal): stronger effect = higher value
[7] = yeast transport mutant growth inhibition pilot in 384-well plates, post-Golgi transport modulator project (AID 636; in the data active means inhibition above about 31%); details: absorbance 615 nm, about 18 h, stronger effect = higher value
[8] = growth suppression of yeast trafficking mutant, preliminary HTS, modulators of trafficking downstream of Golgi apparatus project, 1536-format plate, OD 615 nm (AID 637; in the data active means inhibition above about 30%); details: yeast transport mutant growth, absorbance 615 nm, 18 h; stronger effect = higher value
[9] = H69AR cells + 2 uM doxorubicin, measured here: viability with 2 uM doxorubicin, stronger effect = lower value
[10] = H69AR cells, compound alone cytotoxicity

Chain of Receptor tyrosine-protein kinase erbB-2 (Homo sapiens) (P04626 whole entry, looked up): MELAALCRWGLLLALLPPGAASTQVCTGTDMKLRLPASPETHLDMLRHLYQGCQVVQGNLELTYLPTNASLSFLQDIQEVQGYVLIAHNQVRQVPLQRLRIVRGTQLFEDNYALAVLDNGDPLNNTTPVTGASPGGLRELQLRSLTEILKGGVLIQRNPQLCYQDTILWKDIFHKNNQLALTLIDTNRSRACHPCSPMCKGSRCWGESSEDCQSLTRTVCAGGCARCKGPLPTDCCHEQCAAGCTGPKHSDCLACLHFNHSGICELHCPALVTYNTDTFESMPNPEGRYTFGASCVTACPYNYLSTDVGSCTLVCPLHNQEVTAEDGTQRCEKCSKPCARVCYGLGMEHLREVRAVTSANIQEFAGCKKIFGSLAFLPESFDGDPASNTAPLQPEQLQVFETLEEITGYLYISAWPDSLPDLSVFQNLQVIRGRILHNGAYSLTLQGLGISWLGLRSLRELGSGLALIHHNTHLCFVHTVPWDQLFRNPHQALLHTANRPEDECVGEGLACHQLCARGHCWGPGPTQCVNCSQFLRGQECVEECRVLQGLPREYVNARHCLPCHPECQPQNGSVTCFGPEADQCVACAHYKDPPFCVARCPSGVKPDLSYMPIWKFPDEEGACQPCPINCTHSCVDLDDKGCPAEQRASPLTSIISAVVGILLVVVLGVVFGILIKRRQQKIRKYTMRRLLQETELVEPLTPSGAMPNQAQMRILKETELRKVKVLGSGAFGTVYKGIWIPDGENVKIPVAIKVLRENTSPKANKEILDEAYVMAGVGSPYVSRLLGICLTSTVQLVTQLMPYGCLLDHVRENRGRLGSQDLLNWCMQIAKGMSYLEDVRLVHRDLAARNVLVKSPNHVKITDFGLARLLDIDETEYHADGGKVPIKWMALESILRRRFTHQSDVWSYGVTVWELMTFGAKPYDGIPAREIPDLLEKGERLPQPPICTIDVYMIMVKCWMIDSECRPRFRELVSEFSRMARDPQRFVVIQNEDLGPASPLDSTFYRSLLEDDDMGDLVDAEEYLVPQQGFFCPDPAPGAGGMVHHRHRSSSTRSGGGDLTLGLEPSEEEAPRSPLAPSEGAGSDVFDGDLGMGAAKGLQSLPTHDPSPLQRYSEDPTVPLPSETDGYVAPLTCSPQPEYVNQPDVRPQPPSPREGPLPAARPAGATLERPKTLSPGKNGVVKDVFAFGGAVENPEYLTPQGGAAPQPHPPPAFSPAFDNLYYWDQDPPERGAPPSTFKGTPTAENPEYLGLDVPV

SMILES | viability [1] [%] | Her2 level [2] | viability [3] | viability [4] | viability [5] | differential viability (reversal) ([6]; H69AR cells + 2 uM doxorubicin) | viability [6, 9] [%] | viability [6, 10] [%] | inhibition [7] | inhibition [8]
Cc1c(C(=O)N2CCCC2)sc(NC(=O)c2cccs2)c1C#N | 106 | 91.5% (inactive) | 106% (inactive) | 98.1% (inactive) | 89.9% (inactive) | -0.35% (inactive) | 90.2 | 89.9 | -3.6% (inactive) | -5.81% (inactive)
Cc1oc2nc(SCCCC(=O)NCCCO)nc(N)c2c1C | 91.5 | 85% (inactive) | 91.5% (inactive) | 103% (inactive) | 107% (inactive) | 7.75% (inactive) | 98.8 | 107 | -0.79% (inactive) | 4.75% (inactive)
CCOC(=O)CC(=O)Nc1c(C)cc(C)cc1C | 94.5 | 90.5% (inactive) | 94.5% (inactive) | 85% (inactive) | 102% (inactive) | 10.3% (inactive) | 91.8 | 102 | 2.57% (inactive) | -2.95% (inactive)
O=C(NCc1ccccn1)c1cccs1 | 97 | 80.5% (inactive) | 97% (inactive) | 92.4% (inactive) | 105% (inactive) | 11.9% (inactive) | 92.8 | 105 | -7.43% (inactive) | 4.1% (inactive)
Cc1ccccc1C1CC(c2ccccc2)Nc2ncnn21 (stereo not given) | 90 | 87.5% (inactive) | 90% (inactive) | 94.8% (inactive) | 64.2% (inactive) | -31.1% (inactive) | 95.3 | 64.2 | 1.47% (inactive) | -6.39% (inactive)
CCc1cc2c(CN3CCN(CCO)CC3)cc(=O)oc2cc1O | 106 | 97% (inactive) | 106% (inactive) | 90.4% (inactive) | 92.6% (inactive) | 0.895% (inactive) | 91.7 | 92.6 | -2.53% (inactive) | 1.61% (inactive)
CCC(=O)N(CCCN(C)C)c1nc(-c2cc(OC)ccc2OC)cs1 | 93.5 | 87.5% (inactive) | 93.5% (inactive) | 78.2% (inactive) | 84.6% (inactive) | 11.2% (inactive) | 73.3 | 84.6 | -5.2% (inactive) | 5.08% (inactive)
Nc1nc(CN2CCN(Cc3ccc4c(c3)OCO4)CC2)nc(Nc2ccccc2)n1 | 102 | 92.5% (inactive) | 102% (inactive) | 114% (inactive) | 97.4% (inactive) | 13% (inactive) | 84.4 | 97.4 | -2.76% (inactive) | 5.48% (inactive)
Nc1ncnc(Nc2ccccc2C(F)(F)F)n1 | 93.5 | 110% (inactive) | 93.5% (inactive) | 99.5% (inactive) | 95.6% (inactive) | 2.26% (inactive) | 93.3 | 95.6 | 5.19% (inactive) | -11.2% (inactive)
c1cn2cc(CSC3CCCCC3)nc2s1 | 84 | 80% (inactive) | 84% (inactive) | 86.5% (inactive) | 97.2% (inactive) | 10.9% (inactive) | 86.4 | 97.2 | -7.16% (inactive) | 6.35% (inactive)
C=CCOc1ccc(/C=N/n2cncn2)cc1OC | 85 | 112% (inactive) | 85% (inactive) | 103% (inactive) | 94.6% (inactive) | 8.46% (inactive) | 86.2 | 94.6 | 9.86% (inactive) | 16.8% (inactive)
CC1(C)CC(=O)c2cc(OCC(=O)NCCCN3CCN(c4ccccc4F)CC3)ccc2O1 | 81 | 85.5% (inactive) | 81% (inactive) | 59.3% (inactive) | 80% (inactive) | -5.98% (inactive) | 86 | 80 | -4.61% (inactive) | -3.45% (inactive)
Cc1ccc(S(=O)(=O)N2CCCC2C(=O)OCc2nc3ccccc3s2)cc1 (stereo not given) | 85.5 | 80.5% (inactive) | 85.5% (inactive) | 79.7% (inactive) | 99.2% (inactive) | 0.14% (inactive) | 99.1 | 99.2 | -7.95% (inactive) | -5.4% (inactive)
Cc1ccc(S(=O)(=O)N[C@@H](C)C(=O)N2CCC(C(=O)N3CCC[C@H]3C(=O)O)CC2)cc1 | 98 | 100% (inactive) | 98% (inactive) | 88.7% (inactive) | 102% (inactive) | 8.07% (inactive) | 93.6 | 102 | -4.4% (inactive) | 1.31% (inactive)
CC(=O)c1cccc(N(CC(=O)N2CCCC2)S(C)(=O)=O)c1 | 91.5 | 93% (inactive) | 91.5% (inactive) | 99.3% (inactive) | 99.7% (inactive) | 5.66% (inactive) | 94.1 | 99.7 | -6.67% (inactive) | 0.48% (inactive)
CCNc1nc(NCC)n2c(SCc3nc4ccccc4c(=O)[nH]3)nnc2n1 | 100 | 112% (inactive) | 100% (inactive) | 106% (inactive) | 78.1% (inactive) | -9.12% (inactive) | 87.2 | 78.1 | -1.58% (inactive) | -0.66% (inactive)
CN(Cc1ccco1)C(=O)Cn1c(=O)oc2cc(S(=O)(=O)NCc3ccccc3)ccc21 | 92 | 85.5% (inactive) | 92% (inactive) | 96.4% (inactive) | 89.8% (inactive) | -3.67% (inactive) | 93.4 | 89.8 | -2.67% (inactive) | 1.8% (inactive)
NC(=O)c1c(-c2ccccc2)oc2ccc(O)cc12 | 121 | 88% (inactive) | 121% (inactive) | 96.2% (inactive) | 90.4% (inactive) | 13.4% (inactive) | 77 | 90.4 | 1.18% (inactive) | -9.82% (inactive)
Cc1ccc(CCNC(=O)C2CCN(S(=O)(=O)c3c(C)nn(C)c3C)CC2)cc1 | 103 | 115% (inactive) | 103% (inactive) | 114% (inactive) | 89% (inactive) | -7.15% (inactive) | 96.1 | 89 | -1.92% (inactive) | -2% (inactive)
CCCCn1c(SCC(=O)N2CC(=O)Nc3ccccc32)nnc1-c1ccoc1C | 86.5 | 85.5% (inactive) | 86.5% (inactive) | 97.5% (inactive) | 96.7% (inactive) | 4.84% (inactive) | 91.8 | 96.7 | 2.67% (inactive) | -8.55% (inactive)
COc1cccc(Cn2c(Oc3ccccc3)nc3c2c(=O)n(C)c(=O)n3C)c1 | 100 | 104% (inactive) | 100% (inactive) | 72.7% (inactive) | 83.8% (inactive) | 3.32% (inactive) | 80.5 | 83.8 | -0.13% (inactive) | 6.07% (inactive)
CCOC(=O)C(NC(=O)c1ccccc1)(Nc1cc(C)on1)C(F)(F)F (stereo not given) | 106 | 90.5% (inactive) | 106% (inactive) | 101% (inactive) | 97.7% (inactive) | 11.1% (inactive) | 86.6 | 97.7 | -0.93% (inactive) | -1.61% (inactive)
Cc1ccc(C)c(S(=O)(=O)NCc2cccnc2)c1 | 92 | 87.5% (inactive) | 92% (inactive) | 108% (inactive) | 92.8% (inactive) | 1.22% (inactive) | 91.5 | 92.8 | -5.33% (inactive) | -6.19% (inactive)
CCCC(=O)N=C1SC2CS(=O)(=O)CC2N1c1ccc(CC)cc1 (stereo not given) | 97.5 | 80% (inactive) | 97.5% (inactive) | 83.2% (inactive) | 93.2% (inactive) | 7.88% (inactive) | 85.4 | 93.2 | -5.33% (inactive) | 3.61% (inactive)
Cc1ccccc1C(=O)NC1CCN(CC(=O)Nc2nccs2)CC1 | 92.5 | 96% (inactive) | 92.5% (inactive) | 88.8% (inactive) | 97.8% (inactive) | 11.6% (inactive) | 86.2 | 97.8 | -0.67% (inactive) | 5.08% (inactive)
Cc1cccc2sc(NC(=O)Cn3cccc3)nc12 | 87 | 93.5% (inactive) | 87% (inactive) | 107% (inactive) | 89.6% (inactive) | -8.27% (inactive) | 97.8 | 89.6 | -1.67% (inactive) | -1.83% (inactive)
Cc1cc2cc(CN(CC3CCCO3)C(=O)c3cnccn3)c(=O)[nH]c2cc1C (stereo not given) | 75 | 130% (inactive) | 75% (inactive) | 89.9% (inactive) | 92.3% (inactive) | 6.07% (inactive) | 86.3 | 92.3 | -0.8% (inactive) | -4.59% (inactive)

Source: PubChem BioAssay
